Experimental data from paper PMC3174326 (Journal of medicinal chemistry, 2011).
Where a SMILES comes first, the peptide text is derived from it. The star is where a group is joined. X1 = O=C(NCCCN*)c1ccc(-c2n[nH]c3ccccc23)cc1

What was measured:
JNK1 = JNK1 (Homo sapiens, UniProt P45983); assay type: biochemical; conditions: for IC50: read-out: Kinase Inhibition IC50, JNK1 phosphorylation of ATF2, TR-FRET
NONcNZO10/LtJ mice = assay: Glucose tolerance test in type 2 diabetes mouse model; assay type: in vivo; conditions: 25 mg/kg i.p. daily, 26-week-old NONcNZO10/LtJ mice, 2 g/kg D-glucose i.p.
How it was run: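 Male 26-week-old NONcNZO10/LtJ mice, glucose intolerant, received test compound daily by i.p. injection alongside vehicle-treated controls. After a 16 h fast, mice were given D-glucose i.p. Blood was sampled at set time points and glucose read with a hand-held meter. Treated and vehicle groups were compared by two-way ANOVA using all measurements.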

GST-JNK1 = GST-JNK1 (UniProt P45983 1-427); assay: DELFIA
GST-JNK1, sequence (P45983 whole entry): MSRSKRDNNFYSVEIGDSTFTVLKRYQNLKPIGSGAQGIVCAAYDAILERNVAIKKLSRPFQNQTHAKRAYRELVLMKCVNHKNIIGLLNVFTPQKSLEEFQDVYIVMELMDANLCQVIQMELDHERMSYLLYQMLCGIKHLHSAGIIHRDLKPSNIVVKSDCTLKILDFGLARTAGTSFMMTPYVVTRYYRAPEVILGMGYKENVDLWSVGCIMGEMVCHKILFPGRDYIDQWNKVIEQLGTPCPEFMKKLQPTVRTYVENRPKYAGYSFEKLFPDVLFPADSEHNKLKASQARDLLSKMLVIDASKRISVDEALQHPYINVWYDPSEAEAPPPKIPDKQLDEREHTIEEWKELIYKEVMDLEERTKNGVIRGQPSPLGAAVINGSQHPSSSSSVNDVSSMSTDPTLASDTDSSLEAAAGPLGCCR

JNK1, sequence (P45983 whole entry): as above

improvement of kinase inhibition properties compared with 20 (JNK1; 9 versus 20, Figure 1e) | IC50 (GST-JNK1) | Molecule | IC50 (JNK1) | glucose tolerance / restoring normoglycemia (NONcNZO10/LtJ mice)
over 100 fold |  | CC(C)CC(NC(=O)C(CC(N)=O)NC(=O)C(CC(C)C)NC(=O)C(NC(=O)C(NC(=O)C1CCCN1C(=O)C(N)CCCNC(=N)N)C(C)O)C(C)O)C(=O)NCC(=O)NCC(=O)NCCCNC(=O)c1ccc(-c2n[nH]c3ccccc23)cc1 (centres unmarked) [compound 9] (H-RPTTLNLGG-X1; configuration not given here) | 0.0007 µM | 
 |  | Ac-tdqsrpvqpflnlttprrprpprrrqrrkkrg-OH (Ac-TDQSRPVQPFLNLTTPRRPRPPRRRQRRKKRG-OH; also: lowercase letters in name, meaning not given here) [compound 11] | > 50 µM | observed shortcoming
 | 4.5 µM | Ac-RPTTLNL-OH [10 (Ac-RPTTLNL-OH)] |  | 
